Hit rate of the full screen: of about 330,000 compounds, about 2,000 (0.61%) were called active.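 The calls were made as follows: active = inhibition above that plate's mean sample inhibition plus 3 SD (cut at about 26% in these data); inactive = the rest.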 Only a selection was taken, and actives are over-represented in it overall.
assay: ATP-evoked calcium signal inhibitors, parental CHO, primary screen, counter-screen for OX1R antagonist project, cell-based, fluorescence, Fluo-8 calcium dye (AID 463079); details: parental CHO-K1, ATP-induced calcium, Fluo-8 fluorescence; at 5.6 µM; hits give high values;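 also: 0% = ATP-challenged DMSO wells and 100% = DMSO wells without ATP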
Procedure, shortened: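 Assay system: untransfected parental CHO cell line. Also added: ATP agonist challenge. Dosing: one dose, 5.6 µM nominal. Measured by: Fluo-8 fluorescence. Read-out: % inhibition. Benchmarks: ATP wells versus no-ATP DMSO wells. Repeats: no replicates.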

SMILES	inhibition
CCOc1ccc(NS(=O)(=O)c2ccc(C)c(C(N)=O)c2)cc1	-5.42% (inactive)
COc1ccc(NC(=O)CC2SC(N3CCCCC3)=NC2=O)cc1OC (configuration not stated)	-5.72% (inactive)
O=C(Cn1ccc2cc(S(=O)(=O)N3CCCC3)ccc21)NCc1ccccc1	-3.13% (inactive)
CC(C)Cc1nnc(NC(=O)CCNC(=O)c2ccccc2Cl)s1	-7.69% (inactive)
CCOC(=O)CN(C(=O)COc1nc(-c2ccccc2)cc(C)c1C#N)c1ccc(F)cc1	-20.7% (inactive)
CCOC(=O)c1c(C)[nH]c(C(=O)OCC(=O)c2ccc(OC)cc2OC)c1C	-26.3% (inactive)
O=C(N/C(=C\c1ccc(O)cc1)C(=O)N1CCCCC1)c1ccccc1	-2.82% (inactive)
Cc1ccc(S(=O)(=O)N2CCN(c3ncnc4ccccc34)CC2)cc1	0.84% (inactive)
O=C(Nc1ccc(C2CC2(Cl)Cl)cc1)c1cccc([N+](=O)[O-])c1 (configuration not stated)	46.7% (active)
Cc1cccc(C)c1NC(=O)CNC(=O)c1c(C)nn(-c2ccccc2)c1C	9.7% (inactive)
CCOC(=O)C1CCCN(C(=O)c2cccc(S(=O)(=O)N3CCOCC3)c2)C1 (configuration not stated)	-2.51% (inactive)
CN(C)CCN(Cc1ccccc1)S(=O)(=O)c1csc(C(N)=O)c1	-12.9% (inactive)
Cc1ccc(C)c(S(=O)(=O)N2CCN(c3ncnc4sccc34)CC2)c1	62.3% (active)
CC[C@]12c3[nH]c4ccc(OC)cc4c3CCN1C(=O)C(CC(=O)NCCN1CCOCC1)C[C@@H]2C(=O)N1CCN(C(=O)C2CC2)CC1 (some centres not stated)	-9.94% (inactive)
Cc1ccc(S(=O)(=O)Nc2ccc(F)c(S(=O)(=O)N3CCOCC3)c2)cc1	-18.4% (inactive)
CCC(=C/c1sc2ccc3ccccc3c2[n+]1C)/C=C1\Sc2ccc3ccccc3c2N1C	79.9% (active)
O=C1C=C(c2cccc(Cl)c2)C[C@@H](c2ccc(F)cc2)C1	-24% (inactive)
Cc1cccn2cc(-c3cccc(S(=O)(=O)N4CCCCC4)c3)nc12	-20.2% (inactive)
COc1ccc(S(=O)(=O)NCCCCOc2ccc(Cl)cc2)cc1	62.1% (active)

SMILES	inhibition
Cc1ccccc1OCC(=O)Nc1ccc2c(c1)ncn2C	17.8% (inactive)
CC(C)c1nnc(NC(=O)COC(=O)/C=C/c2ccc([N+](=O)[O-])cc2)s1	-9.22% (inactive)
O=c1c2ccccc2nc2n1C(CSCc1cccc(C(F)(F)F)c1)CS2 (configuration not stated)	40.1% (active)
CC[C@]12c3[nH]c4ccc(Cl)cc4c3CCN1C(=O)[C@@H](CC(=O)NCCCOC)C[C@@H]2C(=O)N1CCN(C(=O)C2CC2)CC1	-12.5% (inactive)
Fc1ccc2[nH]c3c(N4CCSCC4)ncnc3c2c1	58.3% (active)
COC(=O)CNS(=O)(=O)c1ccc(OC)cc1	4.49% (inactive)
Cc1ccc(S(=O)(=O)N2CCN(C(=O)COC(=O)c3c(C)noc3C)CC2)c(C)c1	-5.91% (inactive)
CCn1c(CSCc2c(Cl)cccc2Cl)n[nH]c1=S	4.32% (inactive)
Cc1ccc(N2CCN(S(=O)(=O)N(C)C)CC2)cc1Cl	-18.3% (inactive)
CCSc1nsc(NC(=O)Nc2cccc(C(C)=O)c2)n1	66.5% (active)
CN(C)/C=C(/C(=O)c1ccc(Cl)c(Cl)c1)c1nnnn1-c1ccccc1	4.24% (inactive)
NNC(=O)CNC(c1ccccc1)c1cc(Cl)ccc1NC(=O)c1ccccc1 (configuration not stated)	-31.4% (inactive)
O=C(/C=C(O)/C=C/c1ccc(O)cc1)/C=C/c1ccc(O)cc1	44.2% (active)
CCN(CC)C(=O)N(CC)Cc1ccccc1	-0.04% (inactive)
COc1ccc(Cl)cc1-n1c(C)cc(C(=O)OCC(=O)N2CC(=O)Nc3ccccc32)c1C	-26.4% (inactive)
Cc1ccc(S(=O)(=O)NC(C(=O)N2CCOCCOCCOCCOCC2)c2ccccc2)cc1 (configuration not stated)	-9.77% (inactive)
COc1ccc(CC(NC(C)=O)C(=O)NC2CCN(C(=O)Nc3ccc(C#N)cc3)CC2)cc1OC (configuration not stated)	-6.58% (inactive)
CN1CCN(C(=O)N2c3ccccc3CCc3ccccc32)CC1	-14.7% (inactive)
COc1ccc(OC)c(C(C)NC(=S)Nc2ccc(S(=O)(=O)Nc3ncccn3)cc2)c1 (configuration not stated)	3.7% (inactive)

SMILES	inhibition
C/C(=N/NC(=O)CC(=O)N/N=C(\C)c1ccc([N+](=O)[O-])cc1)c1ccc([N+](=O)[O-])cc1	-3.47% (inactive)
CN(C)S(=O)(=O)c1ccc(NC(=O)N2CCOCC2)cc1	-16.7% (inactive)
CC(=O)N(O)CCCCCNC(=O)CCC(=O)N(O)CCCCCNC(=O)CCC(=O)N(O)CCCCCNC(=O)CCC(=O)O	-0.82% (inactive)
CCOC(=O)Cc1cc(=O)[nH]c(=O)[nH]1	-1.68% (inactive)
COc1ccc(CCNC(=O)CN(C)S(=O)(=O)c2ccc3nc(C)sc3c2)cc1OC	-5.92% (inactive)
O=C(COC(=O)c1ncc(Cl)c(Cl)c1Cl)NCc1cccs1	-15.5% (inactive)
CC1(C)C2CCC1(C)C(OC(=O)CCn1ccnc1)C2 (configuration not stated)	-13.9% (inactive)
CC1(C)CC(N2CCN(C(c3ccccc3)c3ccccc3)CC2)=CC(=[N+]2CCCCC2)C1	29.5% (active)
Cc1c(NC(=O)CSc2cccc3cccnc23)c(=O)n(-c2ccccc2)n1C	25.1% (active)
CCOC1CCCCC1NS(=O)(=O)c1ccc(Cl)cc1 (configuration not stated)	-18.7% (inactive)
Cc1ccc2cc(CCNC(=O)c3ccc4c(c3)OCO4)c(=O)[nH]c2c1	-18% (inactive)
O=C(c1cc(COc2ccc(F)c(F)c2)on1)N1CCOCC1	-5.07% (inactive)
Cc1ccc(NC(=O)c2ccc(Cl)nc2)cc1S(=O)(=O)N1CCOCC1	-8.73% (inactive)
CN(C)C=NC(=O)c1cccn1-c1ncc(C(F)(F)F)cc1Cl	7.02% (inactive)
CCc1cc2c(=O)c(-c3ccon3)c(N)oc2cc1OC	-10.2% (inactive)
O=c1c2ccccc2nc2n1C(CSCc1ccccc1)CS2 (configuration not stated)	2.02% (inactive)
Cc1ccc(-c2nnn(CC(=O)N(CCO)C(C(=O)NC(C)(C)C)c3ccncc3)n2)cc1 (configuration not stated)	-17.6% (inactive)
COc1ccc(NS(=O)(=O)c2ccc(C(=O)Nc3c(C)n(C)n(-c4ccccc4)c3=O)cc2)cc1	-3.65% (inactive)
CC[n+]1cc(C)ccc1/C=C/c1ccc(N(C)C)cc1	51.9% (active)

Reference: PubChem BioAssay AID463079 (The Scripps Research Institute Molecular Screening Center, 2010)
